# From PubChem
# Most compounds without a hit are left out; they make up all but 0.55% or so of the library.
# TRPML3 agonist: activates the human TRPML3 channel; activation, % at 3 µM; Q8TDD5; HEK293 TRPML3-YFP, Fluo-8 calcium fluorescence; 100% = the carbachol control signal; hit rate 0.29% among 220,000; AID 1448;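 active = activation above its plate's cutoff, the mean activation of the plate's test wells plus 3 SD, cut at about 12% in these data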;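 note: 0% = DMSO only wells and 100% = carbachol wells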
#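 system = HEK293 cells stably carrying human TRPML3-YFP | doses = one concentration, 3 µM nominal, 0.3% DMSO | timing = dye loading 1 h 37 °C then 30 min ambient, 125 s read | detection = Fluo-8 calcium dye fluorescence, ex 470-495, em 515-575 nm | benchmarks = high control carbachol 87 µM, low control DMSO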
# zfTRPN1 agonist: activates the zebrafish TRPN1 channel. HEK293 zebrafish TRPN1-YFP, Fluo-8 calcium fluorescence; 100% = response to 87 µM carbachol. activation, % at 3 µM. hit rate 0.18% among 220,000. AID 1424;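 active = activation above its plate's cutoff, the mean activation of test wells on that plate plus 3 SD, cut at about 19% in these data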;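 note: 0% = DMSO alone and 100% = 87 µM carbachol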
#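 Material: zebrafish TRPN1-YFP in HEK293 cells; Doses: single test compound dose, 3 µM nominal, 0.3% DMSO; Timing: dye loading 1 h at 37 °C, then 30 min room temperature; Technique: intracellular calcium fluorescence with Fluo-8; Benchmarks: high carbachol 87 µM, low DMSO alone.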
# V1R ag counter: V1a receptor agonism, counter-screen for OXTR agonists; CHO-V1R cells, Fluo-8 calcium fluorescence, agonist mode; 0% DMSO, 100% 3 nM vasopressin; P37288; hit rate 0.25% among 320,000; AID 2797; activation, % at 3 µM;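 active = activation above the mean activation of all tested compounds plus 3 SD, per screening run, cut at about 20% in these data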;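 note: signal is peak over basal fluorescence ratio across a 100 second FLIPR read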
# OXTR ag: activates the human oxytocin receptor; hit rate 0.32% among 320,000; AID 2435; CHO-OTR cells, Fluo-8 calcium fluorescence; normalized: DMSO 0%, oxytocin 100%; activation, % at 3 µM;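 active = activation above the mean of all tested compounds plus 3 SD, cutoff set per screening run, cut at about 20% in these data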;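 note: peak over basal fluorescence ratio from a 100 s FLIPR kinetic read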
# Target sequence (P30559 whole entry, looked up): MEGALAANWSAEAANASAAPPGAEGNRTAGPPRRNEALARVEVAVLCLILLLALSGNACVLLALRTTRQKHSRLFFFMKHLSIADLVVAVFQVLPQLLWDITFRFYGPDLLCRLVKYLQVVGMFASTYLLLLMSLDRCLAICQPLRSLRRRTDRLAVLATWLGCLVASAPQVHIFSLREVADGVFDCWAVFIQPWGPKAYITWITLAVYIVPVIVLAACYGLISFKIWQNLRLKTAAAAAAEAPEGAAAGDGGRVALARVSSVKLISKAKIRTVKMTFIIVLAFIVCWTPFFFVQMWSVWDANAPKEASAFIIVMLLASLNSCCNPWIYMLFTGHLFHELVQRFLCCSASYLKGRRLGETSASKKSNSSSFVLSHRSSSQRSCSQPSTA
# OXTR potentiate: human OXTR potentiation; P30559; CHO-OTR cells, Fluo-8 calcium fluorescence, potentiator mode; 0% = oxytocin EC15, 100% = EC100; activation, % at 3 µM; hit rate 0.061% among 320,000;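 active = activation above that plate's cutoff, the mean activation of tested compounds plus 3 SD, cut at about 6.6% in these data, passing the limit was not always enough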;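 note: 100% uses oxytocin at 75 nM as the full agonist control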
#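 System: human OTR in CHO cells; Also added: sub-maximal oxytocin, roughly EC15; Timing: compound 6 min at room temperature before oxytocin, 100 s read; Technique: Fluo-8 intracellular calcium fluorescence, ex 470-495, em 515-575 nm; Controls: oxytocin EC15 low and EC100 high; Replication: singlicate.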
# OXTR agonist cf: confirmation of human oxytocin receptor agonists. hit rate 20% among 390. activation, % at 3 µM. shares compounds with OXTR ag. AID 434963. CHO-OTR cells, Fluo-8 calcium fluorescence, agonist;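 active = mean activation above about 20% derived from the earlier single-dose screen, limit read from the data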;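 note: peak over minimum fluorescence ratio per well during a 100 second FLIPR read; 0% = DMSO alone and 100% = oxytocin high control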
# V1R ag counter 3x: counter-screen for oxytocin receptor agonists: V1a receptor agonists; shares compounds with OXTR ag; CHO-V1R cells, Fluo-8 calcium fluorescence, agonist; activation, % at 3 µM; hit rate 10% among 390; AID 434991;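 active = mean activation over triplicate exceeds the hit threshold set in the earlier primary screen, cut at about 20% in these data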;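 note: peak over basal fluorescence ratio within a 100 second read; 0% = DMSO alone and 100% = 3 nM vasopressin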
# * marks the source's active call; other numbers are inactive results; x = no result given.
SMILES,TRPML3 agonist,zfTRPN1 agonist,V1R ag counter,OXTR ag,OXTR potentiate,OXTR agonist cf,V1R ag counter 3x
Fc1ccc2cnc(-c3ccccc3)c(-c3cc(C(F)(F)F)cc(C(F)(F)F)c3)c2c1,x,x,-0.1,-0.1,7.2,x,x
O=C(CNc1ccccc1)Nc1cccc2ccccc12,x,x,1.8,0.2,-3.0,x,x
O=C(Oc1ccc(-c2nnco2)cc1)c1ccc(Br)o1,x,x,1.0,0.6,0.7,x,x
COc1ccccc1N1CCN(c2ncnc3sc(C(=O)NCC4CCCO4)c(C)c23)CC1 (stereo not given),x,x,5.5,2.6,-4.7,x,x
COc1cc(CNCCc2c[nH]c3ccccc23)ccc1OCc1ccc(F)cc1,3.4,3.6,11.5,21.5*,-8.4,18.0,7.7
COc1ccc(C2NCCc3c2[nH]c2ccccc32)cc1COc1ccc(F)cc1 (stereo not given),0.6,3.5,8.1,24.0*,-19.4,23.5*,3.5
NS(=O)(=O)c1ccc(CCNCc2ccccc2OCc2ccc(Cl)cc2)cc1,x,x,17.3,27.7*,-24.6,18.1,7.0
O=C(NC(Nc1nc2ccc([N+](=O)[O-])cc2s1)(C(F)(F)F)C(F)(F)F)c1cccnc1,10.2,18.1,14.1,17.3,-11.9,x,x
N#C/C(=C\c1ccc(N2CCCCC2)o1)C(N)=O,3.6,4.2,7.1,3.3,-2.5,x,x
COc1ccc(CC2=CC(=O)c3ccccc3C2=O)cc1,x,x,-0.8,-0.3,2.1,x,x
COc1ccc(C(=O)NNC(=S)NC(=O)/C=C/c2cccs2)cc1,-0.4,2.2,1.2,3.3,-7.4,x,x
COc1ccc(CCNC(=O)CCCCCn2c(SCC(N)=O)nc3cc4c(cc3c2=O)OCO4)cc1OC,0.8,-1.3,0.0,-0.2,-21.5,x,x
Cc1cc(C)c2c(=O)n(CC(=O)NC3CCCC3)sc2n1,1.2,-0.1,4.3,4.0,-1.6,x,x
COc1ccc(C(CCN2CCCCC2)c2c(OC)cc(OC)c3c(-c4ccccc4)cc(=O)oc23)cc1 (stereo not given),x,x,16.4,21.2*,-16.3,9.3,6.8
Cc1csc(SCC(=O)Nc2ccc(C)c(F)c2)n1,x,x,0.2,-1.2,-3.5,x,x
CCOC(=O)c1ccc(NC(=S)N2CCSC2c2ccc(OC)cc2)cc1 (stereo not given),1.8,4.6,17.8,32.1*,-20.9,36.9*,30.7*
O=Cc1[nH]c2ccccc2c1N(C(=O)CCl)c1ccc([N+](=O)[O-])cc1,2.8,5.4,11.2,21.1*,-17.6,15.8,10.7
Cc1cccc(N(CC(=O)NC2CCCC2)C(=O)c2nsc(Cl)c2Cl)c1C,3.4,-2.4,-1.4,-1.8,-8.1,x,x
O=C(COC(=O)c1cc(F)cc(F)c1)NCCCc1ccccc1,x,x,0.4,-1.9,-8.0,x,x
N#C/C(=C/c1ccccc1)C(=O)NCc1ccccc1,0.6,0.3,-1.3,-1.8,-1.9,x,x
COc1ccc(NS(=O)(=O)c2ccc(-n3nnc4ccccc43)c([N+](=O)[O-])c2)cc1,1.7,8.2,8.0,23.5*,-10.9,13.1,8.2
N#CCC(=O)Nc1ccc(C(=O)N2CCN(c3ccccn3)CC2)cc1,x,x,-0.5,6.0,2.9,x,x
COc1cc(CNCCc2ccc(F)cc2)ccc1OCc1ccc(Cl)nc1,0.7,0.0,12.6,22.2*,-14.1,10.0,1.4
N=C1/C(=C/c2coc3ccccc3c2=O)C(=O)N=C2SC(c3ccco3)=NN12,6.4,15.4,4.9,10.9,2.4,x,x
CSc1ccc2c(c1)N(CCC1CCCCN1C)c1ccccc1S2 (stereo not given),1.5,2.5,8.6,23.6*,-10.0,16.1,5.5
SMILES,TRPML3 agonist,zfTRPN1 agonist,V1R ag counter,OXTR ag,OXTR potentiate,OXTR agonist cf,V1R ag counter 3x
CO/N=C/c1ccc(N2CCN(C(=O)c3ccc(Cl)cc3Cl)CC2)c([N+](=O)[O-])c1,6.1,15.7,16.8,27.1*,-12.0,14.6,16.6
Cc1ccc(S(=O)(=O)c2nnn3c2nc(NCCCN2CCCC2=O)c2ccccc23)cc1C,x,x,3.1,0.9,-8.0,x,x
Fc1ccc2[nH]c3c(NCc4ccccc4)ncnc3c2c1,x,x,7.1,24.4*,-21.5,16.9,13.5
CN(/N=C/c1ccc(-c2ccc([N+](=O)[O-])cc2)o1)c1ccccc1,x,x,17.6,22.6*,-15.2,96.2*,100.0*
O=C1CNC(=O)/C(=C\c2ccccc2)N1,x,x,1.4,0.8,-1.4,x,x
CN1CCN(S(=O)(=O)c2ccc(N(C)Cc3ccc(C(F)(F)F)cc3)c([N+](=O)[O-])c2)CC1,x,x,15.9,20.3*,-11.8,10.5,6.3
CCc1ccc(Nc2n[n+](-c3ccccc3)c(-c3ccc(N(CC)CC)cc3)s2)cc1,x,x,17.5,40.1*,-17.5,71.2*,101.1*
Cc1ccc(-c2nn(-c3ccccc3)cc2CSC(=N)N)cc1,0.6,1.8,12.2,23.7*,-12.4,4.4,5.3
CCOc1ccc(NS(=O)(=O)c2ccc(C(=O)NCc3ccncc3)cc2)cc1,x,x,7.8,7.3,-14.1,x,x
Cc1ccc(NC(N)=S)cc1C,0.8,-0.2,-1.1,-0.2,-6.6,x,x
COc1ccc(NC(=O)c2cccc(C#N)c2)cc1NS(=O)(=O)c1ccc(F)cc1,-0.3,-1.4,3.0,1.5,-9.0,x,x
Cc1cc(C)cc(OCC(O)CN2CCC(CN3C(=O)c4cccc5cccc(c45)C3=O)CC2)c1 (stereo not given),x,x,16.0,24.8*,-10.9,3.2,0.9
CCC(C)(C)NC(=O)c1ccc2c(c1)N(CC(=O)N1CCCC1)C(=O)C(C)(C)O2,x,x,0.0,-0.1,2.8,x,x
O=C(/C=C/c1cccc(O)c1)c1cccnc1,3.6,1.0,0.9,1.1,-1.6,x,x
Cc1cc(C)c2c(=O)n(CC(=O)Nc3cccc(Cl)c3C)sc2n1,10.9,21.4*,18.5,41.6*,-9.9,20.0*,21.0*
O=C(Nc1ccc([N+](=O)[O-])cc1Cl)c1cc(Cl)ccc1O,x,x,13.2,20.6*,-18.3,15.3,12.5
Oc1ccc(C[C@@H]2CNCCN2CCC23CC4CC(CC(C4)C2)C3)cc1,x,x,8.0,20.4*,-16.4,9.3,2.8
Cc1ccc(OCc2nnc(SCC(=O)Nc3sc(C)c(C)c3C#N)n2C)cc1,0.7,0.2,-0.5,20.9*,-19.3,-1.0,-0.7
CCCCCCOc1ccc(OCC(O)CN2C(=O)NC(C)(C)C2=O)cc1 (stereo not given),-0.5,0.6,14.4,23.7*,-11.0,4.7,1.9
